Measured values gathered from unrelated publications.
Compare with care: the assays were run in different laboratories.
Target: Receptor-interacting serine/threonine-protein kinase 2 (RIPK2, Homo sapiens, UniProt O43353)

Structure (SMILES)	test	conditions	quantity	result
CC(C)S(=O)(=O)c1ccc2nccc(Nc3ccc4sc(C5CCCC5)nc4c3)c2c1	enzyme activity, inhibitor	1 µM	activity vs control	2.5%
COc1ccc2[nH]c3c4[nH]c5ccc(OC)cc5c4c4c(c3c2c1)C(=O)NC4=O	binding, competition with immobilised ligand	1 µM	remaining binding	60%
C#Cc1cc(-c2cc(Nc3nc(N[C@@H](C)c4ccc(F)cn4)ncc3Cl)n[nH]2)ccc1C=O	enzyme activity, inhibitor	0.2 µM	inhibition	14.7%
CO[C@@H]1[C@H](N(C)C(=O)c2ccccc2)C[C@H]2O[C@]1(C)n1c3ccccc3c3c4c(c5c6ccccc6n2c5c31)C(=O)NC4	enzyme activity, inhibitor	1 µM	inhibition	0%
CCCCC(=O)Nc1ccc(-c2ccc3ncn(CCC)c(=O)c3c2)cn1	binding, competition with immobilised ligand	0.5 µM	remaining binding	98%
COc1ccc2oc(-c3ccc4nc(N)oc4c3)c/c(=N\c3ccccc3NC(=O)CCN)c2c1	binding	1 µM	remaining binding	112%
C=CC(=O)N1CCC([C@@H]2CCNc3c(C(N)=O)c(-c4ccc(Oc5ccccc5)cc4)nn32)CC1	enzyme activity, inhibitor	1 µM	inhibition	96%
Cc1ccc(NC(=O)c2ccnc(C(F)(F)F)c2)cc1-c1cc(OCCO)nc(N2CCOCC2)c1	binding, competition with immobilised ligand	1 µM	remaining binding	63%
